Activity calls are given as the source filed them. The rule behind the calls is not given here.
Experiments:
HUVEC = assay: Cytotoxicity against HUVEC at 1.0 mmol/L after 24 hrs by trypan blue staining based assay; format: cell-based; conditions: human, 1000 µM
Method in brief: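 HUVECs (pooled donor) grown in Medium-199 with 20% FCS, endothelial cell growth factor and heparin, 37 °C, 5% CO2. Agents dissolved in 100% DMSO and added at final 1.0 mmol/L for 24 h. Viability scored by 0.4% trypan blue exclusion right after culture, relative to viable count at start. Untreated cells as control. At least 3 repeats, averaged.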

[1] = Drug metabolism assessed as photolysis by measuring parent compound at 4.26 mM using MeCN and Water (1:3) as solvent system measured upon irradiation with 8-Watt UV365nm light after 75 mins by HPLC analysis; format: physicochemical; conditions: MeCN and water (1:3) solvent system, read-out: Drug metabolism
Method in brief: (§1)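 Caged compound prepared as 4.26 mM solution in MeCN/water (1:3). Irradiated with 8-Watt 365 nm UV lamp. Aliquots taken at 30, 45, 60, 75 and 90 min and analysed by HPLC for remaining caged parent and released hydroxamic acid (identified by m/z). Carboxamide side product tracked by its separate peak.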

[2] = Drug metabolism assessed as photolysis by measuring parent compound at 85 uM using DMSO, EtOH and water (4:4:92) as solvent system measured upon irradiation with 100mW UV365nm light after 2 mins by HPLC analysis; format: physicochemical
[3] = Drug metabolism assessed as photolysis by measuring parent compound at 4.26 mM using MeCN and Water (1:3) as solvent system measured upon irradiation with 8-Watt UV365nm light after 60 mins by HPLC analysis; format: physicochemical; conditions: MeCN and water (1:3) solvent system, read-out: Drug metabolism; method in brief: as §1
[4] = target: T1, Histone deacetylase (Homo sapiens) (UniProt Q13547+O15379+Q9UBN7+Q92769+Q9UQL6+Q8WUI4+Q9BY41+Q96DB2+P56524+Q9UKV0+Q969S8); assay: Inhibition of HDAC in human HL-60 cells assessed as increase in H3 histone acetylation at 10 uM after 24 hrs by Western blot anlaysis; format: cell-based
Method in brief: (§2)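 Caged compound coated on angioplasty balloon at 3.0ug/mm2. Balloon either exposed to 365 nm UV (65mW, 4 min) or left unexposed, then compound eluted. HL60 cells (RPMI-1640, 10% heat-inactivated FCS, 37 °C, 5% CO2) treated with eluate at 10.0 µM for 24 h, then PBS-washed. Histones acid-extracted (H2SO4, acetone precipitation), quantified by Bradford. 25 µg per lane run on 15% SDS-PAGE and transferred to PVDF. Blocked in 5% milk, probed overnight at 4 °C with anti-acetyl histone H3, detected with HRP anti-rabbit IgG (1:1000). Untreated cells as control.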

[5] = Drug metabolism assessed as photolysis by measuring parent compound at 85 uM using DMSO, EtOH and water (4:4:92) as solvent system measured upon irradiation with 100mW UV365nm light after 6 mins by HPLC analysis; format: physicochemical; conditions: EtOH and water (4:4:92) solvent system, read-out: Drug metabolism
[6] = Drug metabolism assessed as photolysis by measuring parent compound at 4.26 mM using MeCN and Water (1:3) as solvent system measured upon irradiation with 8-Watt UV365nm light after 90 mins by HPLC analysis; format: physicochemical; conditions: MeCN and water (1:3) solvent system, read-out: Drug metabolism; method in brief: as §1
[7] = Drug metabolism assessed as photolysis by measuring parent compound at 4.26 mM using MeCN and Water (1:3) as solvent system measured upon irradiation with 8-Watt UV365nm light after 30 mins by HPLC analysis; format: physicochemical; conditions: MeCN and water (1:3) solvent system, read-out: Drug metabolism; method in brief: as §1
[8] = Drug metabolism assessed as photolysis by measuring parent compound at 85 uM using DMSO, EtOH and water (4:4:92) as solvent system measured upon irradiation with 100mW UV365nm light after 4 mins by HPLC analysis; format: physicochemical; conditions: EtOH and water (4:4:92) solvent system, read-out: Drug metabolism
[9] = Drug metabolism assessed as photolysis by measuring parent compound at 4.26 mM using MeCN and Water (1:3) as solvent system measured upon irradiation with 8-Watt UV365nm light after 45 mins by HPLC analysis; format: physicochemical; conditions: MeCN and water (1:3) solvent system, read-out: Drug metabolism; method in brief: as §1
[10] = target: T1, Histone deacetylase (Homo sapiens); assay: Inhibition of HDAC in human HL-60 cells assessed as increase in H3 histone acetylation at 10 uM under UV irradiation after 24 hrs by Western blot anlaysis; format: cell-based; method in brief: as §2

Row | SMILES | Activity (HUVEC) | remaining at 1.25 h, 4260 µM [1] [%] | Drug metabolism [2] [%] | remaining at 1 h, 4260 µM [3] [%] | inhibition [4] | remaining at 0.1 h, 85 µM [5] [%] | remaining at 1.5 h, 4260 µM [6] [%] | remaining at 0.5 h, 4260 µM [7] [%] | remaining at 4 min, 85 µM [8] [%] | remaining at 0.75 h, 4260 µM [9] [%] | inhibition [10]
1 | CC(=O)O[C@H]1C(=O)[C@@]2(C)[C@H]([C@H](OC(=O)c3ccccc3)[C@]3(O)C[C@H](OC(=O)[C@H](O)[C@@H](NC(=O)c4ccccc4)c4ccccc4)C(C)=C1C3(C)C)[C@]1(OC(C)=O)CO[C@@H]1C[C@@H]2O [PACLITAXEL] | Toxic |  |  |  |  |  |  |  |  |  | 
2 | COc1cc(C(C)ONC(=O)c2ccc(-c3cccc(NS(C)(=O)=O)c3)cc2)c([N+](=O)[O-])cc1OCCCC(=O)O (centres undefined) | Non-Toxic | 2.4 | 28.9 | 8.4 | inactive | 8.2 | 0.7 | 53.3 | 11.1 | 18 | Active
3 | CS(=O)(=O)Nc1cccc(-c2ccc(C(=O)NO)cc2)c1 | Toxic |  |  |  | Active |  |  |  |  |  | 

Source: ChEMBL document CHEMBL4725264, “Synthesis and biological evaluation of a novel photo-activated histone deacetylase inhibitor” (Bioorg Med Chem Lett, 2020)
